Screens (PubChem BioAssay)
DSG3 Ab inh – inhibitors of pemphigus antibody binding to DSG3, primary screen, biochemical, bead-based, flow cytometry, scFv-GFP; Desmoglein-3 (Homo sapiens), P32926; DSG3-coupled beads, scFv-anti-DSG3-GFP binding; active compounds read low; binding (percent of control), % at 10 µM; hit rate 0.48% among 310,000;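 active = binding more than 3 SD below its plate's average and above zero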;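 note: hits lower antibody fragment binding to DSG3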
Target sequence (P32926 whole entry, looked up, the tested form may be a part): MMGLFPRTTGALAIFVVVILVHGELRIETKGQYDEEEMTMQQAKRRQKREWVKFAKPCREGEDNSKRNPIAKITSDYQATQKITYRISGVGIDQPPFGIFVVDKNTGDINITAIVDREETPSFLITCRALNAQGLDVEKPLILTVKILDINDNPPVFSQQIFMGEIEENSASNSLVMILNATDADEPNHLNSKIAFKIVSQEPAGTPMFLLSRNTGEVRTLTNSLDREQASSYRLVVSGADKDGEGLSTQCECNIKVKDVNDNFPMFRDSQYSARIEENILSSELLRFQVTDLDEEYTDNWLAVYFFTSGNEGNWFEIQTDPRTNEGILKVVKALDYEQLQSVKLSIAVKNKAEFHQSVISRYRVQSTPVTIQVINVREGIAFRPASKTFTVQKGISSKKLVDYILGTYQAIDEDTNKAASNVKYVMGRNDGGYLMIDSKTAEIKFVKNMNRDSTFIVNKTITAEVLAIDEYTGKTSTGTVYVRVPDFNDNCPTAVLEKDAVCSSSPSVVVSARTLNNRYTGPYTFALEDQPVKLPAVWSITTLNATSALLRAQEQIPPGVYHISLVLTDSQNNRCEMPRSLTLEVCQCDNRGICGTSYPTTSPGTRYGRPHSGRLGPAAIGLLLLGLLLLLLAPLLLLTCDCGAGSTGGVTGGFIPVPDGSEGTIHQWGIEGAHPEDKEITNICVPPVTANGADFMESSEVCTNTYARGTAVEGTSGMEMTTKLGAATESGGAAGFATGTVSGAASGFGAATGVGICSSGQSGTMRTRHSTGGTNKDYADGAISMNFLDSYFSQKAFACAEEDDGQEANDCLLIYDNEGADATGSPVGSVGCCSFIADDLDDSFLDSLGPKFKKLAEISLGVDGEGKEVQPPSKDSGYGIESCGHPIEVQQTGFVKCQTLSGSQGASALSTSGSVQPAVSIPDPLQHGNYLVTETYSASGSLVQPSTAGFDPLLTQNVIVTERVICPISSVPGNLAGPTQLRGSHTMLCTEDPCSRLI
Arrestin-AP2 inh – inhibitors of beta-arrestin/AP2 binding, primary screen, biochemical, GPCR trafficking, flow cytometry; FITC-arrestin peptide / GST-AP2 beads; AP2 beta2 appendage carries R879A mutation; hit rate 0.31% among 340,000; AID 504490, 2011; inhibition, % at 10 µM; beta-arrestin 1 C-terminal peptide binding to AP2 beta2-adaptin appendage (human);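 active = inhibition above a set limit, near 3 SD of compounds lacking own fluorescence, cut at about 54% in these data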
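System: GST-AP2 R879A glutathione beads. Medium: PBS with 0.05% Tween 20 and 0.1% BSA. Also added: FITC-arrestin peptide, 50 nM. Incubation: 12 min plus 1 h, RT. Measured by: high-throughput flow cytometry of beads, ex 488, em 535 nm. Evaluation: percent drop in bead-associated FITC signal.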
NALP1 inh – NALP1 inflammasome inhibitors in reconstituted yeast, colorimetric, S. cerevisiae, triplicate retest; hit rate 0.61% among 280,000; inhibition, % at 10 µM; S. cerevisiae NALP1/ASC/caspase-1 growth, X-gal OD620, 72 h; in the data active = inhibition mostly above about 24%, no sharp cut-off; inactive = mostly below about 32%
ALR inh – inhibitors of human ALR sulfhydryl oxidase, primary screen, biochemical, H2O2 detection, HRP-luminol luminescence, single point; FAD-linked sulfhydryl oxidase ALR (Homo sapiens), P55789; purified ALR, DTT oxidation; inhibition, % (concentration not given with the values); hit rate 3.8% among 290,000; AID 485317, 2010;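 active = mean replicate inhibition above about 79%, with every replicate also reaching it, limit read from the data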
PolyA inhibitor – polyadenylation inhibitors in yeast reporter cells, primary screen, luminescence, S. cerevisiae; S. cerevisiae SKY197-pL101 polyadenylation reporter, beta-gal luminescence; efflux-impaired pdr1/pdr3 knockout yeast; score 100 = 6 SD above DMSO; activity score, % at 12 µM; hit rate 0.02% among 300,000; AID 1875, 2009;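 active = lowest replicate activity score at least 50, where 100 means six control SD above control mean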;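 note: yeast exposed to compound for 9 h at 30 °C; higher score means more reporter readthrough which indicates perturbed polyadenylation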
NLRP3 yeast inh – NALP3 inflammasome inhibitors in reconstituted yeast, primary screen, luminescence, uHTS; hit rate 0.39% among 330,000; inhibition, % at 10 µM; Yeast reconstituted NLRP3/ASC/caspase-1, beta-gal luminescence, 24 h; AID 2825, 2010;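 active = inhibition of 50% or more; inactive = inhibition below 50%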
Numbers stand for hits; 0 = inactive; ? = inconclusive; - = no result given. The list is not random: actives were taken first. Their share in the collection is about 4.6%.

SMILES	DSG3 Ab inh	Arrestin-AP2 inh	NALP1 inh	ALR inh	PolyA inhibitor	NLRP3 yeast inh
Cc1cccc(/N=C/c2c(O)[nH]c3ccccc23)n1	0	0	0	0	0	0
COc1cc(/C=N\NC(=O)CNC(=O)C2COc3ccccc3O2)ccc1O (configuration not stated)	0	0	0	98.2	0	0
COc1cccc(-n2sc3c(c2=S)-c2cc(OC)ccc2NC3(C)C)c1	0	0	0	0	0	0
CCOC(=O)C1CCN(Cc2ccc(N(C)C)cc2)CC1	-	0	0	98.7	-	0
O=C(N/N=C/c1ccccc1)c1ccc2c(c1)OCO2	0	0	0	0	0	0
CCC(C)[C@H](NS(=O)(=O)c1ccc(C)cc1)C(=O)N1CCC(C(=O)N[C@@H](Cc2ccccc2)C(=O)O)CC1 (some centres not stated)	0	0	0	0	0	0
COc1ccc(OC)c(C2Nc3ccccc3NC3=C2C(=O)CC(C)(C)C3)c1 (configuration not stated)	0	0	0	99	0	0
CC(C)NC(=O)c1ccccc1NC(=O)CS(=O)(=O)Cc1ccccc1	0	0	36	0	0	0
CCC(c1nnnn1Cc1ccc2c(c1)OCO2)N1CCN(CC)CC1 (configuration not stated)	0	0	0	0	?	0
Cc1cc2c(cc1C)NC(c1c(C)n(C)n(-c3ccccc3)c1=O)C1=C(CC(C)(C)CC1=O)N2 (configuration not stated)	0	0	0	0	0	0
CCC(C)c1ccc(S(=O)(=O)N2CCN(C(=O)c3ccc(Cl)c(S(=O)(=O)N4CCOCC4)c3)CC2)cc1 (configuration not stated)	0	0	-	-	-	-
COc1ccc(CCNC(=O)CS(=O)Cc2nc(-c3cccs3)oc2C)cc1OC (configuration not stated)	0	0	0	99	0	0
CC(C)Oc1ccc(C(=O)Nc2ccccc2N2CCCC2)cc1	0	0	0	98.1	0	0
CCN1CCN(Cc2ccc(NC(=O)Nc3ccc(SC)cc3)cc2)CC1	0	0	0	96	0	0
NC(=O)CCC(NC(=O)OCc1ccccc1)C(=O)OCC(=O)c1ccccc1 (configuration not stated)	0	-	-	-	-	-
Cc1ccc(NC(=O)c2noc3c2CCc2ccccc2-3)cc1	0	0	0	0	0	0
O=C(CSc1nnc(COc2ccccc2)o1)N1CCCCC1	0	0	0	0	0	0
Cc1cccc(NC(=O)CCOc2ccccc2)c1	0	0	0	98	0	0
O=[N+]([O-])c1cc(F)cc(F)c1Nc1cc(F)cc(F)c1	0	0	-	-	-	-
CCOC(=O)N1CCC(N2CCCC(CO)(Cc3cccc(OC)c3)C2)CC1 (configuration not stated)	0	0	0	0	0	0
Cc1ccccc1-n1nnnc1SCC(=O)c1c(N)n(C2CC2)c(=O)[nH]c1=O	0	0	-	-	-	0
CCN(CC)c1ccc(NC(=O)c2cccc(C)c2OC)c(C)c1	0	0	29.1	99.1	-	0
S=c1[nH]nc(COc2ccccc2)n1/N=C/c1ccccn1	0	0	0	0	0	0
Cc1ccc(S(=O)(=O)NC(=O)c2cc(C)n(-c3ccccc3)c2C)cc1	0	0	0	0	0	0
Cc1ccc(-n2c(-c3ccco3)n[nH]c2=S)cc1	0	0	0	88	0	0
SMILES	DSG3 Ab inh	Arrestin-AP2 inh	NALP1 inh	ALR inh	PolyA inhibitor	NLRP3 yeast inh
O=C(Nc1ccc(Nc2ccccc2)cc1)N1CCOCC1	0	0	0	99.3	0	0
CCC1CCCCN1CCCNC(=O)Cn1c(=O)c2cccn2c2cccnc21 (configuration not stated)	0	0	0	0	0	0
CCCCc1ccc(NC(=O)C(=O)NCCN2CCN(C(=O)c3ccc([N+](=O)[O-])cc3)CC2)cc1	-	0	0	0	0	0
CCC1(c2ccccc2)NC(=O)N(CC(=O)NCc2ccc(C)cc2)C1=O (configuration not stated)	0	0	0	0	0	0
O=C(Nc1nc2ccc(S(=O)(=O)N3CCCCC3)cc2s1)c1ccncc1	-	0	0	98	0	0
Cc1nc(-c2ccc(NC(=O)c3ccco3)cc2)cs1	0	0	0	0	0	0
Cc1ccc2nc(C(=O)N3CCCC(Nc4ccc(F)cc4)C3)cn2c1 (configuration not stated)	0	0	0	0	0	0
CCc1nnc(NC(=O)CSc2nnc(CNc3ccc(Cl)cc3)o2)s1	0	0	0	99	0	0
COCCNC(=O)C(c1ccc(F)cc1)N(Cc1cccs1)C(=O)CCC(=O)Nc1ccccn1 (configuration not stated)	0	0	0	0	0	0
Cc1cccn2c(=O)c(C=O)c(Cl)nc12	0	0	0	98	0	0
COc1ccc(NCc2nnc(SCC(=O)Nc3cccc(C)c3)o2)cc1	0	0	0	99	0	0
COc1ccc(COCC(O)CN2CCN(S(=O)(=O)c3ccc(C(C)C)cc3)CC2)cc1 (configuration not stated)	0	0	-	0	-	0
CCNC(=S)/C(=C(/[O-])c1ccc([N+](=O)[O-])cc1)[n+]1ccccc1	0	0	0	99	0	0
CC(=O)NC(c1ccco1)c1cc(Cl)c2ccccc2c1O (configuration not stated)	0	0	-	88	-	0
O=C(O)c1cccc(S(=O)(=O)Nc2ccc(O)c(Sc3nc4ccccc4s3)c2)c1	0	0	0	99	0	0
CCOc1ccc(S(=O)(=O)NCCSCc2ccco2)cc1	0	0	0	0	0	0
O=C(CSc1nc(=O)n(CCCN2CCOCC2)c2c1CCCC2)Nc1cccc(Cl)c1	0	0	-	98.6	0	0
Cc1ccc(C)c(S(=O)(=O)Nc2cc3c4c(c2)CCC(=O)N4CCC3)c1	0	0	-	0	0	0
CN(CC(=O)Nc1ccccc1Cl)C(=O)CSc1nc2ccccc2s1	0	0	0	85	0	0
Nc1c(-c2ccccc2)cnn1-c1cccc([N+](=O)[O-])c1	0	0	0	88	0	0
CCOC(=O)/C(C)=N/Nc1nc(-c2ccc(NC(C)=O)cc2)cs1	0	0	-	99	0	0
CC(C)(C)C1CCc2onc(C(=O)NC3CCCC3)c2C1 (configuration not stated)	0	0	0	0	0	0
